Active and inactive are the calls of the source. The rule behind the calls is not given here.
What was measured:
WTK1 [1] = test: Induction of apoptosis in human WTK1 cells expressing p53 M237I mutant assessed as increase in cleaved caspase 3 level at 25 uM after 8 hrs by Western blot analysis; assay type: functional, cell-based
In short: (§1)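 TK6, NH32 and WTK1 cells treated 8 h with 25 μM or vehicle; doxorubicin 0.1 μM as comparator. Protein extracts analysed by Western blot probed for cleaved PARP, caspase-3 and β-actin.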

TK6 [2] = test: Induction of apoptosis in human TK6 cells expressing wild type p53 assessed as necrotic cell population at 25 uM after 8 hrs using annexin-V and 7-ADD staining by flow cytometry; assay type: functional
In short: (§2)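 TK6 cells given 25 μM or vehicle for 8 h, washed twice in ice-cold PBS, stained with Annexin-V-PE plus 7-ADD. Flow cytometry assigned quadrant populations as percent of total cells. Histograms representative of three independent experiments.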

[3] = Cell cycle arrest in human WTK1 cells expressing p53 M237I mutant assessed as accumulation at sub-G0/G1 phase at 25 uM after 72 hrs by flow cytometry; assay type: functional, cell-based
In short: (§3)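 B lymphoblast lines TK6 (wild-type p53), NH32 (p53−/−) and WTK1 (mutant p53) exposed 72 h to 25 μM against vehicle; doxorubicin 0.1 μM as p53-dependent control. Washed twice in ice-cold PBS, held 1.5 h at 4°C in the dark in hypotonic fluorochrome solution (50 μg/ml propidium iodide, 25 μg/ml RNase, 0.1% citrate, 0.1% Triton X-100). Sub-G0/G1 apoptotic percentage from 10,000 events per flow histogram.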

TK6 [4] = test: Induction of apoptosis in human TK6 cells expressing wild type p53 assessed as live cell population at 25 uM after 8 hrs using annexin-V and 7-ADD staining by flow cytometry; assay type: functional; in short: as §2
WTK1 [5] = test: Induction of p53 phosphorylation at Ser15 in human WTK1 cells expressing p53 M237I mutant at 25 uM after 8 hrs by Western blot analysis; assay type: functional, cell-based
In short: (§4)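 TK6 and WTK1 cells (NH32 also run) treated 8 h at 25 μM, vehicle or doxorubicin 0.1 μM. Extracts immunoblotted for p53, phospho-p53 (Ser15), p21cip1/Waf1 and β-actin.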

WTK1 [6] = test: Induction of apoptosis in human WTK1 cells expressing p53 M237I mutant assessed as reduction of Bcl-Xl level at 25 uM after 8 hrs by Western blot analysis; assay type: functional, cell-based
In short: (§5)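 TK6, NH32 and WTK1 cells exposed 8 h to 25 μM, vehicle, or doxorubicin 0.1 μM. Protein extracted and Bcl-xL level assessed by Western blot.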

[7] = Cell cycle arrest in p53 deficient human NH32 cells assessed as accumulation at sub-G0/G1 phase at 25 uM after 72 hrs by flow cytometry; assay type: functional, cell-based; in short: as §3
TK6 [8] = test: Induction of apoptosis in human TK6 cells expressing wild type p53 assessed as reduction of Bcl-Xl level at 25 uM after 8 hrs by Western blot analysis; assay type: functional, cell-based; in short: as §5
NH32 [9] = test: Induction of apoptosis in p53 deficient human NH32 cells assessed as increase in cleaved caspase 3 level at 25 uM after 8 hrs by Western blot analysis; assay type: functional, cell-based; in short: as §1
TK6 [10] = test: Induction of apoptosis in human TK6 cells expressing wild type p53 assessed as decrease in pro-caspase 3 level at 25 uM after 8 hrs by Western blot analysis; assay type: functional, cell-based; in short: as §1
TK6 [11] = test: Induction of p53 phosphorylation at Ser15 in human TK6 cells expressing wild type p53 at 25 uM after 8 hrs by Western blot analysis; assay type: functional, cell-based; in short: as §4
TK6 [12] = test: Induction of apoptosis in human TK6 cells expressing wild type p53 assessed as late stage apoptotic cell population at 25 uM after 8 hrs using annexin-V and 7-ADD staining by flow cytometry; assay type: functional; in short: as §2
WTK1 [13] = test: Induction of p53 transcriptional activity in human WTK1 cells expressing p53 M237I mutant assessed as p21-Cip1/Waf1 expression at 25 uM after 8 hrs by Western blot analysis; assay type: functional, cell-based; in short: as §4
NH32 [14] = test: Induction of apoptosis in p53 deficient human NH32 cells assessed as increase in PARP cleavage at 25 uM after 8 hrs by Western blot analysis; assay type: functional, cell-based; in short: as §1
WTK1 [15] = test: Induction of apoptosis in human WTK1 cells expressing p53 M237I mutant assessed as decrease in pro-caspase 3 level at 25 uM after 8 hrs by Western blot analysis; assay type: functional, cell-based; in short: as §1
TK6 [16] = test: Induction of apoptosis in human TK6 cells expressing wild type p53 assessed as increase in PARP cleavage at 25 uM after 8 hrs by Western blot analysis; assay type: functional, cell-based; in short: as §1
TK6 [17] = test: Induction of apoptosis in human TK6 cells expressing wild type p53 assessed as depolarization of inner mitochondrial membrane potential at 25 uM after 8 hrs by flow cytometry relative to CCCP; assay type: functional, cell-based
In short: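 TK6 cells exposed 8 h to 25 μM, vehicle, or CCCP 100 μM as depolarisation control. Cells washed in ice-cold PBS and resuspended in PBS. Membrane potential read by flow cytometry as FL1 (JC-1 monomers) versus FL2 (aggregates) dual-parameter plots. Representative of three independent experiments.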

WTK1 [18] = test: Induction of apoptosis in human WTK1 cells expressing p53 M237I mutant assessed as increase in PARP cleavage at 25 uM after 8 hrs by Western blot analysis; assay type: functional, cell-based; in short: as §1
NH32 [19] = test: Induction of apoptosis in p53 deficient human NH32 cells assessed as decrease in pro-caspase 3 level at 25 uM after 8 hrs by Western blot analysis; assay type: functional, cell-based; in short: as §1
[20] = Cell cycle arrest in human TK6 cells expressing wild type p53 assessed as accumulation at sub-G0/G1 phase at 25 uM after 72 hrs by flow cytometry; assay type: functional, cell-based; in short: as §3
TK6 [21] = test: Induction of p53 transcriptional activity in human TK6 cells expressing wild type p53 assessed as p21-Cip1/Waf1 expression at 25 uM after 8 hrs by Western blot analysis; assay type: functional, cell-based; in short: as §4
NH32 [22] = test: Induction of apoptosis in p53 deficient human NH32 cells assessed as reduction of Bcl-Xl level at 25 uM after 8 hrs by Western blot analysis; assay type: functional, cell-based; in short: as §5
TK6 [23] = test: Induction of apoptosis in human TK6 cells expressing wild type p53 assessed as early stage apoptotic cell population at 25 uM after 8 hrs using annexin-V and 7-ADD staining by flow cytometry; assay type: functional; in short: as §2
TK6 [24] = test: Induction of apoptosis in human TK6 cells expressing wild type p53 assessed as increase in cleaved caspase 3 level at 25 uM after 8 hrs by Western blot analysis; assay type: functional, cell-based; in short: as §1
TK6 [25] = test: Cytotoxicity against human TK6 cells expressing wild type p53; assay type: functional, cell-based
[26] = Cell cycle arrest in human TK6 cells expressing wild type p53 assessed as accumulation at sub-G0/G1 phase after 72 hrs by flow cytometry; assay type: functional, cell-based
In short: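 Cells exposed 72 h to vehicle or compound (0.1 μM doxorubicin or 25 μM others) and harvested. Washed twice in ice-cold PBS, then resuspended in hypotonic solution (50 μg/ml propidium iodide, 25 μg/ml RNase, 0.1% sodium citrate, 0.1% Triton X-100) and held 1.5 h at 4°C in the dark. Flow cytometry at 10,000 events per histogram; cell death taken as the sub-G0/G1 fraction.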

In the case of `O=C1C2CCN(CC2)C1(CO)CO`, the Activity (WTK1 [1]) was “inactive”, the Activity (TK6 [2]) was 1.3% and the Activity [3] was “Active”. For the same compound, the Activity (TK6 [4]) was 66.1%, the Activity (WTK1 [5]) was “inactive” and the Activity (WTK1 [6]) was “inactive”. For the same compound, the Activity [7] was “Active”, the Activity (TK6 [8]) was “Active” and the Activity (NH32 [9]) was “inactive”. The Activity (TK6 [10]) was “inactive”, the Activity (TK6 [11]) was “inactive” and the Activity (TK6 [12]) was 17.6%. The Activity (WTK1 [13]) was “inactive”, the Activity (NH32 [14]) was “inactive” and the Activity (WTK1 [15]) was “inactive”. For the same compound, the Activity (TK6 [16]) was “inactive”, the Activity (TK6 [17]) was “inactive” and the Activity (WTK1 [18]) was “inactive”. For the same compound, the Activity (NH32 [19]) was “inactive”, the Activity [20] was “Active” and the Activity (TK6 [21]) was “inactive”. For the same compound, the Activity (NH32 [22]) was “inactive”, the Activity (TK6 [23]) was 14.9% and the Activity (TK6 [24]) was “inactive”.
In the case of `O=C(CCNC(=O)C(F)F)c1ccccc1`, the Activity (TK6 [25]) was “Not toxic” and the Activity [26] was “inactive”.

— ChEMBL document CHEMBL1137756, “Induction of apoptosis promoted by Bang52; a small molecule that downregulates Bcl-x(L)” (2009)
